The list is not random: actives were taken first. Their share in the collection is about 2.2%.
SUMO Mot1 rescue = yeast Mot1-301 growth rescue at high temperature, primary screen, SUMOylation pathway inhibitor project, S. cerevisiae, ATP luminescence, 38.5C. growth rescue, % at 18.8 µM. AID 2716, 2010. S. cerevisiae Mot1-301 growth rescue; percent above DMSO median, 100 means doubled. actives 1% (n = 320,000);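 active = every valid replicate shows activation above 250% relative to neutral control wells; inactive = the rest, any valid replicate at or below 250%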
PglD inh = C. jejuni PglD acetyltransferase inhibitors, primary screen, biochemical, DTNB colorimetric, single point; UDP-N-acetylbacillosamine N-acetyltransferase PglD (Campylobacter jejuni); purified PglD enzyme, DTNB colorimetric CoA detection; inhibition, % at 12.5 µM; actives 0.098% (n = 360,000); in the data active = inhibition above about 16%, passing the limit was not always enough; inconclusive = no clear call, values can overlap the other calls
CR mimetic SO = reduction of superoxide in aged yeast, primary screen, HTS; actives 0.18% (n = 330,000); superoxide response (% of plate mean), % at 10 µM; AID 2690, 2010; S. cerevisiae aged cells, superoxide DHE fluorescence; stronger effect = lower value;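 active = superoxide response under a set limit, about three screen SD below normal, cut at about 65% in these data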;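 note: yeast aged for seven days with compound at 30 °C before DHE staining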
Cneo AK release = Cryptococcus neoformans cell lysis inducers, primary screen, AK release luminescence, single concentration; C. neoformans lysis, adenylate kinase release luminescence, 4 h; normalised: neutral wells 0, clomiphene wells 100; lysis activity, % at 15 µM; actives 0.2% (n = 360,000);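 active = mean lysis activity across replicates of at least 80%, whatever share of replicates individually reach that level; inactive = mean lysis activity below 80%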
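Assay system: C. neoformans cells. Amount: yeast cell density of 5 × 10^6 cells/mL. Technique: AK luminescence. Buffer or medium: YPD. Times: static 4 h at 37 °C with compound, 1 h detection. Dosing: single-point compound dose. Read-out: lysis from increased AK signal.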
rRNA inh HTS = reduced GFP signal of wild-type E. coli, primary screen, bacterial rRNA inhibitor project, GFP/RFP fluorescence, OD600, single point | E. coli WT GFP vs humanized-ribosome RFP mutants, 24 h; stronger effect = lower value; DMSO median 0, no signal -100 | GFP signal change (wild-type ribosome), % (test concentration not listed) | actives 1.6% (n = 350,000) | AID 720706, 2013;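 active = significant combined selectivity score with lowered wild-type GFP, culture density cut under 30%, mutant RFP and density less affected; inactive = any of these conditions unmet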
Superoxide pick = superoxide lowering in aged yeast cells, confirmation, cherry picked compounds. shares compounds with CR mimetic SO. S. cerevisiae aging, superoxide DHE fluorescence; stronger effect = lower value. superoxide response (% of plate), % at 10 µM. actives 1% (n = 850). AID 434994, 2010;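 active = superoxide signal below 65% of the plate average of sample wells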;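 note: cells aged with compound for 7 days at 30 degrees C before staining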
DHE counter = DHE quenching or ROS scavenging interference in aged yeast, artefact control for yeast caloric restriction mimetic project, S. cerevisiae BY4741, flow cytometry; shares compounds with CR mimetic SO; DHE fluorescence; stronger effect = lower value; fluorescence response, % at 10 µM; 850 tested, under 10 active; AID 435000, 2010;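 active = fluorescence response below 15%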;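 note: lower means stronger quenching of DHE signal or ROS scavenging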
Mot1 SUMO dose = growth restoration of Mot1-301 yeast on galactose, dose response, SUMO pathway inhibitor project, whole organism, S. cerevisiae, ATP luminescence, cherry-picked samples. shares compounds with SUMO Mot1 rescue. S. cerevisiae Mot1-301 galactose growth, 24 h; -100 = growth of slx-deleted rescue strain. growth activity, percent, % at 42 µM. 2,300 tested, under 10 active. AID 493004, 2010;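 active = Signal drops as the depositor expects, and the fitted half-maximal dose is no more than ten times the top valid tested dose; inconclusive = Poor fit, or a flat curve whose signal drops by 30% to 70%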;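 note: more negative values mean stronger growth rescue toward the control strain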
AID977621 = growth inhibition of wild-type GFP E. coli, dose response, H69 mutant RFP, cherry-pick; shares compounds with rRNA inh HTS; E. coli wild-type GFP strain growth, fluorescence, 24 h; activity change, negative = inhibition at 50 µM; 1,900 tested, under 10 active;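 active = Wild-type ribosome reporter drop at least double the humanized mutant ribosome reporter drop, growth loss under a set limit; inconclusive = no clear call, values can overlap the other calls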;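 note: wild-type GFP and H69 mutant RFP strains grown together 50/50 in each well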
AID977628 = E. coli growth inhibition, wild-type GFP versus h24 humanized RFP strain, dose response, h24 mutant RFP vs wild-type GFP, cherry-pick; AID 977628, 2014; E. coli WT GFP strain growth, fluorescence, 24 h; shares compounds with rRNA inh HTS; activity change, negative = inhibition at 50 µM; 1,900 tested, under 10 active;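 active = compound lowering the normal-ribosome reporter at least twice as much as the humanized-ribosome reporter, growth loss under a set limit; inconclusive = no clear call, values can overlap the other calls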;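 note: wild-type GFP and h24 humanized RFP strains co-cultured 1 to 1 per well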
Hits are given with their value; 0 = inactive; ? = inconclusive; - = no result shown; + = active, no number.

SMILES	SUMO Mot1 rescue	PglD inh	CR mimetic SO	Cneo AK release	rRNA inh HTS	Mot1 SUMO dose	others
Nc1cc(C(=O)OCC(=O)N2CCOCC2)ccc1Cl	399	0	0	0	0	0
Cc1ccc(S(=O)(=O)N[C@@H]2CC[C@@H](CCNC(=O)c3ccccc3F)O[C@@H]2CO)cc1	-	0	-	0	0	-
C=CCn1c(SCC(=O)Nc2ccc3c(c2)OCCO3)nnc1-c1ccco1	0	0	0	0	-17	-	Superoxide pick=0;DHE counter=0;AID977628=0
CC(=O)Cn1c(=O)oc2ccccc21	0	0	0	0	0	-
COc1ccccc1-c1nnc(NC(=O)c2ccc(S(=O)(=O)N3CCCC3)cc2)o1	0	0	0	0	0	-	Superoxide pick=0;DHE counter=0
Nc1ccc(S(=O)(=O)NNC(=O)C(=O)NNc2ccccc2)cc1	405	0	0	0	0	0
CC(C)NC(=O)N[C@@H]1CC[C@@H](CC(=O)NCCN2CCCC2)O[C@@H]1CO	-	0	-	0	0	-
C[C@H](CO)N1C[C@H](C)[C@H](CN(C)S(=O)(=O)c2ccccc2)OCCCC[C@H](C)Oc2ccc(NS(=O)(=O)c3ccc(F)cc3)cc2C1=O	-	0	-	0	0	-
Cc1noc(C)c1NC(=O)Nc1ccc2c(c1)C(=O)N([C@@H](C)CO)C[C@H](C)[C@@H](CN(C)Cc1ccccc1)OCCCC[C@H](C)O2	-	0	-	0	0	-
Cc1nn(C)c(C)c1/C=N/NC(=O)C(C)(C)Oc1ccc(Cl)cc1	591	0	0	0	0	0
CCOC(=O)c1c(NC(=O)CSc2nnnn2-c2ccccc2)sc2c1CC(C)(C)NC2(C)C	0	0	62	0	0	-	Superoxide pick=0;DHE counter=0
COc1ccc(-c2nnc(SCC(=O)N3CCCC3)o2)cc1	0	-	0	-	0	-
COc1ccccc1/C=C/C(=O)N1CCc2cc(OC)c(OC)cc2C1C (stereo not given)	389	0	0	0	0	0
CSc1ccc(-c2c(C#N)c(N)nc3c2CCCC3)cc1	0	0	64.2	0	-	-	Superoxide pick=0;DHE counter=0
CSc1cccc(NC(=S)N2CCC(N(C)C3CCCCC3)CC2)c1	0	0	0	0	0	-
C[C@@H]1CN([C@H](C)CO)C(=O)Cc2cc(NC(=O)Nc3cccc4ccccc34)ccc2O[C@@H]1CN(C)Cc1ccc(Oc2ccccc2)cc1	-	0	-	0	0	-
Cc1ccc2c(c1)N(CC(=O)NCCCN1CCN(C)CC1)C(=O)CO2	634	0	0	0	0	0
COc1ccc(/C=N\Nc2ccc([N+](=O)[O-])cc2)c(C(=O)O)c1OC	455	-	0	-	0	0
C=CCN(CC=C)CC(O)Cn1c2ccccc2c2ccccc21 (stereo not given)	0	-	0	-	-21	-	Superoxide pick=0;DHE counter=0;AID977621=0;AID977628=?
CCS(=O)(=O)N1CCCCN2[C@H](CO)[C@@H](c3ccc(C#Cc4ccccc4OC)cc3)[C@H]2C1	-	0	-	0	0	-
Cc1ccc(CNC(=O)Cc2ccc(-n3c(=O)[nH]c4ccsc4c3=O)cc2)cc1	0	0	56	0	-	-	Superoxide pick=0;DHE counter=0
Cn1c(=NC(=O)COc2ccccc2)sc2cc(F)cc(F)c21	448	-	0	-	-	0
O=C(Nc1ccc2ccccc2c1)c1ccccc1Cl	-	0	-	0	0	-
Cc1ccc2nc(/C(C#N)=C\c3cc(O)ccc3[N+](=O)[O-])[nH]c2c1	503	-	0	-	0	0
C[C@H](CO)N1C[C@H](C)[C@H](CN(C)Cc2ccc3c(c2)OCO3)OCCCC[C@H](C)Oc2ccc(NC(=O)Nc3cccc4ccccc34)cc2C1=O	-	0	-	0	0	-
SMILES	SUMO Mot1 rescue	PglD inh	CR mimetic SO	Cneo AK release	rRNA inh HTS	Mot1 SUMO dose	others
O=C(CNC(=S)N(Cc1ccccc1)Cc1ccccc1F)NCCc1ccccc1	0	0	0	0	0	-
CCC(=O)N1C[C@@H](C)[C@@H](OC)CN(C)C(=O)c2ccc(NC(=O)Nc3ccc(Cl)cc3)cc2OC[C@@H]1C	-	0	-	0	0	-
CN=C(Nc1cccnc1)c1ccccc1	421	0	0	0	0	0
CC(C)CCC(CCNCc1ccccn1)c1ccc(Cl)cc1 (stereo not given)	0	0	48.0	0	0	-	Superoxide pick=0;DHE counter=0
Cc1ccc(S(=O)(=O)N2CC(O)CC2C(=O)O)cc1 (stereo not given)	0	0	0	0	0	-	Superoxide pick=0;DHE counter=0
COc1ccc(NC(=O)C2CCN(c3cc(C)nc(-c4ccccc4)n3)CC2)cc1	+	0	0	0	-	0
COc1ccc(S(=O)(=O)NC(N)=NCCc2ccc(OC)c(OC)c2)cc1C	0	-	64	-	-	-	Superoxide pick=0;DHE counter=0
COC(=O)c1ccc(CSc2nnc(-c3ccccc3)n2C)o1	0	-	0	-	0	-
CCN(CC)S(=O)(=O)c1cc(NC(=O)COC(=O)CCc2nc3ccccc3s2)ccc1C	363	0	0	0	-	0
Cc1cccc(-n2ncc3c(N4CCOCC4)ncnc32)c1	0	0	0	0	0	-	Superoxide pick=0;DHE counter=0
O=C(/C=C/c1ccc(F)cc1)Nc1cc(S(=O)(=O)N2CCOCC2)ccc1N1CCOCC1	-	0	-	0	0	-
CCOC(=O)c1cc(C#N)c(Oc2ccccc2OC)nc1-c1ccccc1	+	0	0	0	-	0
CCN(CC)c1ccc(/C=C/c2cc(-c3ccccc3)c3ccccc3n2)cc1	0	0	55	0	0	-	Superoxide pick=0;DHE counter=0
Cc1ccc(S(=O)(=O)NCC(=O)OCc2nnc(-c3ccccc3)o2)cc1C	0	0	0	0	-	-
O=C(CN1CCN(c2ccccn2)CC1)Nc1cccc(Cl)c1Cl	0	0	0	0	0	-	Superoxide pick=0;DHE counter=0
CCCNC(=O)N1CC2(CCN(Cc3cccnc3)CC2)c2c(n(C)c3cc(OC)ccc23)[C@H]1CO	-	-	-	-	0	-

Compound activity as filed in PubChem BioAssay.
